ChEMBL document CHEMBL3286354, “9- and 11-Substituted 4-azapaullones are potent and selective inhibitors of African trypanosoma” (Eur J Med Chem, 2014)
pEC50, pIC50: −log10 of the molar value. Values belong to the compound of their own block, whether it stands above or below them.

Tests used:
[1] = Toxicity in mouse macrophages at 56 uM after 24 hrs by xCELLingence assay relative to control; assay type: cell-based; conditions: macrophage
Summary of the method: (§1)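 Mouse bone marrow-derived macrophages were seeded at 7.5×10^4 per well in DMEM with 2 mM L-glutamine and 10% heat-inactivated FCS for 24 h. They were then exposed for 24 h to each compound at its highest soluble concentration. Impedance (cell index) was read every 30 min. % toxicity = 100 − (cell index compound / cell index medium × 100).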

[2] = system: Trypanosoma brucei brucei; test: Antitrypanosomal activity against Trypanosoma brucei brucei 427 assessed as viability at 30 uM after 24 hrs by Flow cytometry relative to control; assay type: functional
Summary of the method: (§2)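 Single-concentration primary screen on infective T. b. brucei 427, seeded at 5×10^5 cells/mL in HMI-9/10% FBS, 37 °C, 5% CO2, for 24 h. Live cells were counted by flow cytometry with propidium iodide gating over a fixed 60 s acquisition. % viability is relative to the DMSO proliferation control. Triplicates; error as 2 SD.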

[3] = target: T1, Trypanothione synthetase (Trypanosoma brucei brucei) (UniProt Q86MC2); test: Inhibition of Trypanosoma brucei brucei trypanothione synthetase assessed as residual activity at 30 uM after 15 mins incubation by Biomol Green phosphate release absorbance assay
T1 sequence (whole entry): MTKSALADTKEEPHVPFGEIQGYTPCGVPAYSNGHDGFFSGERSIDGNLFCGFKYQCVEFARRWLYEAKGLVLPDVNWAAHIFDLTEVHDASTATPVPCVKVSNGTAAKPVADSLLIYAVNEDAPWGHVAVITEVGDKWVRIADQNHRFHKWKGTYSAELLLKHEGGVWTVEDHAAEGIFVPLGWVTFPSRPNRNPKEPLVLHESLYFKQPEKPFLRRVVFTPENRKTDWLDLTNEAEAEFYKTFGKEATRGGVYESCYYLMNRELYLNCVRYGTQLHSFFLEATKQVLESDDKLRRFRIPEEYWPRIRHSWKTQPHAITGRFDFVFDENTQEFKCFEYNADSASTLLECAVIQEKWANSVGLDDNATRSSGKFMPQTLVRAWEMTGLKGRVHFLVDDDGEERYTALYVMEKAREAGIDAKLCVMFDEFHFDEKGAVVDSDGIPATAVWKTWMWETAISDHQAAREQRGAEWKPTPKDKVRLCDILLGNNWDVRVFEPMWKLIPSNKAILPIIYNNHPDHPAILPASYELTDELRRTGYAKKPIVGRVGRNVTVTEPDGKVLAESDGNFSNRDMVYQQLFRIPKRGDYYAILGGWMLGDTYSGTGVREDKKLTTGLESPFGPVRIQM

[4] = system: Trypanosoma brucei brucei; test: Antitrypanosomal activity against Trypanosoma brucei brucei 427 assessed as viability at 5 uM after 24 hrs by Flow cytometry relative to control; assay type: functional; summary of the method: as §2
[5] = Toxicity in mouse macrophages at 26 uM after 24 hrs by xCELLingence assay relative to control; assay type: cell-based; conditions: macrophage; summary of the method: as §1
[6] = Toxicity in mouse macrophages at 59 uM after 24 hrs by xCELLingence assay relative to control; assay type: cell-based; conditions: macrophage; summary of the method: as §1
[7] = Toxicity in mouse macrophages at 48 uM after 24 hrs by xCELLingence assay relative to control; assay type: cell-based; conditions: macrophage; summary of the method: as §1
[8] = target: Cyclin-dependent kinase 2/cyclin E1 (Homo sapiens, UniProt P24941); test: Inhibition of human recombinant CDK2/cyclin E; assay type: protein-complex assay
Summary of the method: (§3)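 Radiometric kinase assays in buffer A (10 mM MgCl2, 1 mM EGTA, 1 mM DTT, 25 mM Tris-HCl pH 7.5, heparin) or buffer B, with ATP, 30 min at 30 °C. Products were captured on P81 phosphocellulose, washed in 1% phosphoric acid and scintillation counted. Activity is % of the uninhibited control. Substrates: histone H1 for CDK2/CDK5 (BSA added for CDK5), CDK7/9-Tide for CDK9, RS peptide for DYRK1A/CLK1, GS-1 for GSK-3, CKS peptide for CK1.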

CDK9/cyclin T1 = CDK9/cyclin T1 (Homo sapiens, UniProt P50750); test: Inhibition of human recombinant CDK9/cyclin T; assay type: protein-complex assay; summary of the method: as §3
[9] = target: Dual specificity protein kinase CLK1 (Mus musculus, UniProt P22518); test: Inhibition of mouse recombinant CLK1; summary of the method: as §3
[10] = Inhibition of pig brain CK1 delta/epsilon using CKS peptide substrate; set-up: species or system Sus scrofa; summary of the method: as §3
[11] = target: Glycogen synthase kinase-3 (Sus scrofa, UniProt B2LUN4+I6LNT8); test: Inhibition of pig brain GSK-3alpha/beta using GS-1 peptide substrate; summary of the method: as §3
[12] = system: Trypanosoma brucei brucei; test: Antitrypanosomal activity against Trypanosoma brucei brucei 427 assessed as viability after 24 hrs by Flow cytometry; assay type: functional, organism-based; conditions: Trypanosoma brucei, 427, 24 h
Summary of the method: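 Infective bloodstream T. b. brucei 427 (cell line 449 carrying a redox biosensor) in HMI-9 with 10% FBS at 37 °C, 5% CO2. Cells were seeded at 5×10^5 cells/mL with two-fold serial dilutions from DMSO stocks and incubated 24 h. Viability was by propidium iodide exclusion flow cytometry. EC50 came from a sigmoidal Boltzmann fit or non-linear extrapolation, with error as 2 SD.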

[13] = target: Cyclin-dependent kinase 5/CDK5 activator 1 (Homo sapiens, UniProt Q00535); test: Inhibition of human recombinant CDK5/p25; assay type: protein-complex assay; summary of the method: as §3
[14] = target: Dual specificity tyrosine-phosphorylation-regulated kinase 1A (Homo sapiens, UniProt Q13627); test: Inhibition of human recombinant DYRK1A; summary of the method: as §3
[15] = Inhibition of starfish CDK1/cyclinB using histone H1 substrate
[16] = Toxicity in mouse macrophages at 12 uM after 24 hrs by xCELLingence assay relative to control; assay type: cell-based; conditions: macrophage; summary of the method: as §1
[17] = Toxicity in mouse macrophages at 29 uM after 24 hrs by xCELLingence assay relative to control; assay type: cell-based; conditions: macrophage; summary of the method: as §1
[18] = Toxicity in mouse macrophages at 58 uM after 24 hrs by xCELLingence assay relative to control; assay type: cell-based; conditions: macrophage; summary of the method: as §1
[19] = Toxicity in mouse macrophages at 60 uM after 24 hrs by xCELLingence assay relative to control; assay type: cell-based; conditions: macrophage; summary of the method: as §1
[20] = Toxicity in mouse macrophages at 10 uM after 24 hrs by xCELLingence assay relative to control; assay type: cell-based; conditions: macrophage; summary of the method: as §1
[21] = Toxicity in mouse macrophages at 54 uM after 24 hrs by xCELLingence assay relative to control; assay type: cell-based; conditions: macrophage; summary of the method: as §1
[22] = Toxicity in mouse macrophages at 24 uM after 24 hrs by xCELLingence assay relative to control; assay type: cell-based; conditions: macrophage; summary of the method: as §1
[23] = Toxicity in mouse macrophages at 5 uM after 24 hrs by xCELLingence assay relative to control; assay type: cell-based; conditions: macrophage; summary of the method: as §1

Sequence of Cyclin-dependent kinase 5/CDK5 activator 1 (Q00535 whole entry): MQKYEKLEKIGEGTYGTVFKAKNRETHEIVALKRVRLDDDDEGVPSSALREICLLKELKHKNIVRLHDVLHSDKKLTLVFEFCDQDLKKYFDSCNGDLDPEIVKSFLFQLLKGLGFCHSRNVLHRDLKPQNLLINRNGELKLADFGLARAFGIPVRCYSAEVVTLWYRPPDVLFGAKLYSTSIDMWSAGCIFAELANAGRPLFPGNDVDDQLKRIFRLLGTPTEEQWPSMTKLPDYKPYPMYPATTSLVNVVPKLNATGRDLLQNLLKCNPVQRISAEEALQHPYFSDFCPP
Sequence of Cyclin-dependent kinase 5/CDK5 activator 1 (Q15078 whole entry, further chain): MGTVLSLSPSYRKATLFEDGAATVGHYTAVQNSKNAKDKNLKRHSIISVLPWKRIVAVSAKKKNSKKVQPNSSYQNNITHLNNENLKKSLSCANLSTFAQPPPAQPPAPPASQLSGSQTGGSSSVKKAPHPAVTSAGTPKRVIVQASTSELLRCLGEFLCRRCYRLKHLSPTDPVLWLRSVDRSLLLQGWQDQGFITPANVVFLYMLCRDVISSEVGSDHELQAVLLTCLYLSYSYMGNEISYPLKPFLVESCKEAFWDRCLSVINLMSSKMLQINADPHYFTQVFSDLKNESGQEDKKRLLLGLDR
Sequence of Dual specificity protein kinase CLK1 (P22518 whole entry): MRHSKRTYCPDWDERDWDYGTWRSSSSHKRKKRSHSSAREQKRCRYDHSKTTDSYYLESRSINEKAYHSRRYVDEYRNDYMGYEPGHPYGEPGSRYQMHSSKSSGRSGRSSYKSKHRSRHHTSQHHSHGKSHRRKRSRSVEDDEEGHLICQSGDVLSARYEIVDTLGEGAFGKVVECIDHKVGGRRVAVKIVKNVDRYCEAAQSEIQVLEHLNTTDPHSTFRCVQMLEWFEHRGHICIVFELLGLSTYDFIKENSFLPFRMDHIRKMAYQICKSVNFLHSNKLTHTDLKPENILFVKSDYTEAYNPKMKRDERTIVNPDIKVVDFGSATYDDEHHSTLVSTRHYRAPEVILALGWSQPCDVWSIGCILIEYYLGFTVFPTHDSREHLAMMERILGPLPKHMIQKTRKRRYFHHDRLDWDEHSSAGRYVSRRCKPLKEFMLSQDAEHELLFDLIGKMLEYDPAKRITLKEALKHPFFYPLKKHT
Sequence of CDK9/cyclin T1 (O60563 whole entry): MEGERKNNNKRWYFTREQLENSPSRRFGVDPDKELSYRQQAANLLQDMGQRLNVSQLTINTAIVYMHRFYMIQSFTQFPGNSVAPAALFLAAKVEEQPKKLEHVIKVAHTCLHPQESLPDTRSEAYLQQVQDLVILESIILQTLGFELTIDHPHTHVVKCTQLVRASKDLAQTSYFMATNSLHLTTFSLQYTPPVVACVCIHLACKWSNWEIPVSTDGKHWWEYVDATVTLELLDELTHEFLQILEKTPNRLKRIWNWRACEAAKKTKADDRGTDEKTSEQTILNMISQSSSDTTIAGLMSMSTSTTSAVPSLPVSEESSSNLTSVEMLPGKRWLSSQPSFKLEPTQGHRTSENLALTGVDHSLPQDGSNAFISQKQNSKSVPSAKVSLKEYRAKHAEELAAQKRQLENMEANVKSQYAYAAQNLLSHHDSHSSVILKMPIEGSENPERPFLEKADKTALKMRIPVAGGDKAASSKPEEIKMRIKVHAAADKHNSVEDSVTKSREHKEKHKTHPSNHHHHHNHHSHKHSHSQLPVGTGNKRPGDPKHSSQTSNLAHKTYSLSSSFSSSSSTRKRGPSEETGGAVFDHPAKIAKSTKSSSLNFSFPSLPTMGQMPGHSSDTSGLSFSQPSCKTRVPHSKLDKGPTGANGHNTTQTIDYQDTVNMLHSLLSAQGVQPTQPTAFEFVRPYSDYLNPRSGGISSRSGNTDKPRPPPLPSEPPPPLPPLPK
Sequence of CDK9/cyclin T1 (P50750 whole entry): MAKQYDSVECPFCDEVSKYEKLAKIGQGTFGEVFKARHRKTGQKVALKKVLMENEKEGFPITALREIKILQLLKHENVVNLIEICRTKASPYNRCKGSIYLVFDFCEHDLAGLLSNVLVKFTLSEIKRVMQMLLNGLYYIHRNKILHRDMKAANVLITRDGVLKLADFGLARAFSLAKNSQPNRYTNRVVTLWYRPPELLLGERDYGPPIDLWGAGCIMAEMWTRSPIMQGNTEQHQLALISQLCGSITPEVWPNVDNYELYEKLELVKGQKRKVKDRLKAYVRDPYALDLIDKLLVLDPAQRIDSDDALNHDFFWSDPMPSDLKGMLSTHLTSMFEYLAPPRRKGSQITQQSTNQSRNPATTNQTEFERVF

Structure (SMILES): CCN(CC)C(=O)/C=C/c1cccc2c3c([nH]c12)-c1cccnc1NC(=O)C3
- Activity [1]: < 0%
- Activity [2]: 81.6%
- Activity [3]: 102%

Structure (SMILES): CCN(CC)C(=O)/C=C/c1ccc2[nH]c3c(c2c1)CC(=O)Nc1ncccc1-3
- Activity [6]: < 0%
- Activity [2]: 22.1%
- Activity [3]: 91.5%

Structure (SMILES): O=C1Cc2c([nH]c3c(/C=C/C(=O)c4ccccc4)cccc23)-c2cccnc2N1
- pIC50 [8]: < 5.00
- pIC50 (CDK9/cyclin T1): < 5.00
- Activity [4]: < 10%
- pIC50 [9]: < 5.00
- pIC50 [10]: < 5.00
- IC50 [11]: > 10 µM
- pEC50 [12]: 6.74
- pIC50 [13]: < 5.00
- Activity [5]: 28.3%
- Activity [3]: 91.1%
- pIC50 [14]: < 5.00
- pIC50 [15]: < 5.00

Structure (SMILES): O=C1Cc2c([nH]c3c(/C=C/C(=O)c4ccc(Cl)cc4)cccc23)-c2cccnc2N1
- Activity [16]: 9.2%
- Activity [4]: 74.6%
- Activity [3]: 73.2%

Structure (SMILES): O=C(/C=C/c1ccc2[nH]c3c(c2c1)CC(=O)Nc1ncccc1-3)NCc1ccccc1
- Activity [4]: 12.1%
- Activity [17]: < 0%
- Activity [3]: 67.5%

Structure (SMILES): O=C(/C=C/c1ccc2[nH]c3c(c2c1)CC(=O)Nc1ncccc1-3)Nc1ccccc1
- Activity [4]: < 10%
- pEC50 [12]: 5.60
- Activity [3]: 68.1%
- Activity [18]: < 0%

Structure (SMILES): O=C(/C=C/c1cccc2c3c([nH]c12)-c1cccnc1NC(=O)C3)Nc1ccccc1
- pIC50 [8]: < 5.00
- pIC50 (CDK9/cyclin T1): < 5.00
- Activity [4]: < 10%
- pIC50 [9]: < 5.00
- pIC50 [10]: 6.31
- IC50 [11]: > 10 µM
- pEC50 [12]: 6.92
- pIC50 [13]: < 5.00
- Activity [19]: 74.7%
- Activity [3]: 94.6%
- pIC50 [14]: < 5.00
- pIC50 [15]: < 5.00

Structure (SMILES): O=C1Cc2c([nH]c3ccc(I)cc23)-c2cccnc2N1
- Activity [20]: 12.3%
- Activity [2]: 72.1%
- Activity [3]: 96.7%

Structure (SMILES): O=C(/C=C/c1cccc2c3c([nH]c12)-c1cccnc1NC(=O)C3)NCc1ccccc1
- Activity [4]: < 10%
- pEC50 [12]: 6.35
- Activity [3]: 81.8%
- Activity [22]: 4.16%

Structure (SMILES): O=C1Cc2c([nH]c3c(I)cccc23)-c2cccnc2N1
- Activity [23]: 4.4%
- Activity [2]: 61.3%
- Activity [3]: 112%

Further lines, with some results ahead:

- Activity [3]: 61.9%
Structure (SMILES): O=C1Cc2c([nH]c3ccc(/C=C/C(=O)c4ccccc4)cc23)-c2cccnc2N1
- Activity [4]: 54%
- Activity [5]: 7.6%

- Activity [3]: 80.4%
Structure (SMILES): COc1ccc(C(=O)/C=C/c2cccc3c4c([nH]c23)-c2cccnc2NC(=O)C4)cc1
- Activity [2]: 79.9%
- Activity [7]: 16.5%

- Activity [3]: 79.8%
Structure (SMILES): O=C1Cc2c([nH]c3ccc(/C=C/C(=O)c4ccc(Cl)cc4)cc23)-c2cccnc2N1
- Activity [4]: 38.4%
- Activity [7]: 4.73%

- Activity [3]: 90.2%
Structure (SMILES): O=C1Cc2c([nH]c3ccc(/C=C/C(=O)c4ccco4)cc23)-c2cccnc2N1
- Activity [2]: 21.9%
- Activity [21]: 17.6%

- Activity [3]: 77.6%
Structure (SMILES): COc1ccc(C(=O)/C=C/c2ccc3[nH]c4c(c3c2)CC(=O)Nc2ncccc2-4)cc1
- Activity [16]: 20.3%
- Activity [4]: 44.5%
